Data on one molecule can be found in ChEMBL document CHEMBL3758131, “Towards new 5-HT7 antagonists among arylsulfonamide derivatives of (aryloxy)ethyl-alkyl amines: Multiobjective based design, synthesis, and antidepressant and anxiolytic properties” (Eur J Med Chem, 2016).

For one data set, the species on record is Homo sapiens. The data set is described as follows: Selectivity index ratio of Ki for human 5-HT1A receptor to Ki for human 5-HT7B.
Data set [1] concerns Mus musculus. In words: Toxicity in ip dosed C57BL/6J mouse assessed as effect on spontaneous locomotory activity at MED measured over 6 mins. Particulars: in vivo, 0.1 h. The data set is classed as organism-based. Put shortly:
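Mice habituated 30 min in individual cages, then ambulation counted over a period matching each behavioural test: 6 min for the tail suspension test and 1 min 15 s for the four-plate test. Compounds given ip at the active doses.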

Data set [2] has as its system Mus musculus. In words: Antidepressant activity in C57BL/6J mouse assessed as immobility time at […] mg/kg, ip measured over 6 mins by tail suspension test (reference value: 160.7 +/- 12 to 170.6 +/- 9 sec). It counts as functional.
The test system of data set [3] is Mus musculus. In words: Anxiolytic activity in ip dosed albino Swiss mouse assessed as increase in number of shocks accepted measured over 1 min, 15 secs by four plates test. It counts as functional. Particulars: read-out: MED. The method in brief:
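Male Albino Swiss mice, ip injection 60 min before test. Four-plate cage; after 15 s of habituation, each plate-to-plate crossing during a 1-min session is punished with a 0.8 mA, 0.5 s foot shock, followed by a 3-s shock-free interval. Number of shocks accepted is counted.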

Data set [4] relates to Mus musculus. The data set is described as follows: Antidepressant activity in ip dosed albino Swiss mouse assessed as decrease in immobility time at MED by forced swim test. It counts as functional.
Data set [5] concerns Mus musculus. The data set is described as follows: Antidepressant activity in C57BL/6J mouse assessed as number of events at 5 mg/kg, ip measured over 6 mins by tail suspension test (reference value: 1325.1 +/- 77.8 to 1773.4 +/- 109.9). It counts as functional.
For data set [6], the system named is Mus musculus. In words: Antidepressant activity in C57BL/6J mouse assessed as number of events at […] mg/kg, ip measured over 6 mins by tail suspension test (reference value: 1325.1 +/- 77.8 to 1773.4 +/- 109.9). The data set is classed as functional.
Data set [7] relates to Mus musculus. In words: Antidepressant activity in C57BL/6J mouse assessed as immobility time at 0.625 mg/kg, ip measured over 6 mins by tail suspension test (reference value: 160.7 +/- 12 to 170.6 +/- 9 sec). The data set is classed as functional.
Data set [8] deals with Mus musculus. In words: Antidepressant activity in C57BL/6J mouse assessed as average force at […] mg/kg, ip measured over 6 mins by tail suspension test (reference value: 0.281 +/- 0.018 to 0.359 +/- 0.027 N). The data set is classed as functional.

Turning to `O=S(=O)(NC1CCN(CCOc2ccccc2C2CCCC2)CC1)c1cccc(F)c1`, the Ratio Ki in the data set filed under Homo sapiens is 31. The Activity entry in the data set with Mus musculus [1] is reported as “Non-toxic”; with Mus musculus [5], 1682; in the data set with Mus musculus [6], 1595.4; in the data set with Mus musculus [8], 0.29 N. Moreover, the Time in the data set on Mus musculus [2] was determined as 192.5 s; with Mus musculus [7], 234.4 s. Besides, in the data set with Mus musculus [3], the minimal effective dose came to 1.25 mg/kg. For the same molecule, the “inhibition (INH)” value in the data set on Mus musculus [4] came out at 18%.
